From ChEMBL document CHEMBL1124727, “Neuronal mapping of the heart with 6-[18F]fluorometaraminol” (1990)

Tests used:
Canis familiaris [1] = assay: Tissue concentration in dog blood 0.5 hr after iv administration; assay type: functional, Canis lupus familiaris
Procedure, shortened: (§1)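 Dogs given ³H tracer (92–100 μCi) as iv cephalic-vein bolus in 2.0 mL sterile acetate buffer pH 4.5; 1–3 dogs per time point. Killed 30 min (or 24 h) later by iv pentobarbital; duplicate tissue samples oxidized and liquid-scintillation counted with background and efficiency correction. Expressed as % kg dose/g; ratio = left ventricle to blood.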

Canis familiaris [2] = assay: Tissue concentration in dog blood 24 hr after iv administration; assay type: functional, Canis lupus familiaris
Procedure, shortened: (§2)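 Dogs (one to three per time point) received bolus cephalic vein injection of 92–100 μCi ³H tracer in 2.0 mL sterile acetate buffer pH 4.5; sacrificed 30 min or 24 h later by iv sodium pentobarbital. Duplicate organ samples oxidized and liquid-scintillation counted with background/efficiency correction; % kg dose/g ± SEM; heart ratio uses left ventricle/blood.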

Canis familiaris [3] = assay: Tissue concentration in dog heart 0.5 hr after iv administration; assay type: functional, Canis lupus familiaris; procedure, shortened: as §2
Canis familiaris [4] = assay: Tissue concentration in dog heart 24 hr after iv administration; assay type: functional, Canis lupus familiaris; procedure, shortened: as §2
Canis familiaris [5] = assay: (§3) Tissue concentration in dog left ventricle to blood ratio 0.5 hr after iv administration; assay type: functional, Canis lupus familiaris; procedure, shortened: as §2
Canis familiaris [6] = assay: Tissue concentration in dog liver 0.5 hr after iv administration; assay type: functional, Canis lupus familiaris; procedure, shortened: as §1
Canis familiaris [7] = assay: Tissue concentration in dog liver 24 hr after iv administration; assay type: functional, Canis lupus familiaris; procedure, shortened: as §2
Canis familiaris [8] = assay: Tissue concentration in dog lung 0.5 hr after iv administration; assay type: functional, Canis lupus familiaris; procedure, shortened: as §2
Canis familiaris [9] = assay: Tissue concentration in dog lung 24 hr after iv administration; assay type: functional, Canis lupus familiaris; procedure, shortened: as §2
Canis familiaris [10] = assay: Tissue concentration in dog spleen 0.5 hr after iv administration; assay type: functional, Canis lupus familiaris; procedure, shortened: as §2
Canis familiaris [11] = assay: Tissue concentration in dog spleen 24 hr after iv administration; assay type: functional, Canis lupus familiaris; procedure, shortened: as §2
Canis familiaris [12] = assay: Tissue concentration in dog left ventricle to blood ratio 24 hr after iv administration; assay type: functional, Canis lupus familiaris; procedure, shortened: as §2
Rattus norvegicus [13] = assay: Neuronal selectivity expressed as Concentration in spleen after iv administration in rat, pretreated with 6-hydroxydopamine (control = 1.88+/-0.25); assay type: functional, organism-based
Rattus norvegicus [14] = assay: Neuronal selectivity expressed as Concentration in blood after iv administration in rat, pretreated with 6-hydroxydopamine (control = 0.062+/-0.012); assay type: functional, organism-based
Rattus norvegicus [15] = assay: Neuronal selectivity expressed as Concentration in left atrium after iv administration in rat, pretreated with 6-hydroxydopamine (control = 5.26+/-0.43); assay type: functional, organism-based; settings: Cardiac atrium
Rattus norvegicus [16] = assay: Neuronal selectivity expressed as Concentration in left ventricle after iv administration in rat, pretreated with 6-hydroxydopamine (control = 5.38+/-0.39); assay type: functional, organism-based; settings: Heart left ventricle
Rattus norvegicus [17] = assay: Neuronal selectivity expressed as Concentration in right atrium after iv administration in rat, pretreated with 6-hydroxydopamine (control = 5.19+/-0.14); assay type: functional, organism-based; settings: Cardiac atrium
Rattus norvegicus [18] = assay: Neuronal selectivity expressed as Concentration in right ventricle after iv administration in rat, pretreated with 6-hydroxydopamine (control = 6.10+/-0.45); assay type: functional, organism-based; settings: Heart right ventricle
Rattus norvegicus [19] = organism: Rattus norvegicus; assay: Percente change in thallium-201 concentration in left atrium of sympathectomized rat, pretreated with 6-hydroxydopamine; assay type: functional, Cardiac atrium
Procedure, shortened: (§4)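 Female Sprague-Dawley rats (200–300 g) given 6-hydroxydopamine HBr 100 mg/kg ip, freshly made in saline, 5 days before tracer; controls got vehicle. Thallium-201 (23–28 μCi) iv via femoral vein; decapitated 90 min later; tissue radioactivity counted; N = 6. Value is % change in treated versus control tissue concentration.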

Rattus norvegicus [20] = organism: Rattus norvegicus; assay: Percent change in thallium-201 concentration in left ventricle of sympathectomized rat, pretreated with 6-hydroxydopamine; assay type: functional, Heart left ventricle
Procedure, shortened: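 Blood-perfusion check in rats under same 6-hydroxydopamine protocol (100 mg/kg ip, 5 days before tracer): thallium-201 23–28 μCi iv via femoral vein, decapitation 90 min later, N = 6; percent change in tissue radioactivity of treated versus control rats.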

Rattus norvegicus [21] = organism: Rattus norvegicus; assay: Percent change in thallium-201 concentration in right atrium of sympathectomized rat, pretreated with 6-hydroxydopamine; assay type: functional, Cardiac atrium; procedure, shortened: as §4
Rattus norvegicus [22] = organism: Rattus norvegicus; assay: Percent change in thallium-201 concentration in spleen of sympathectomized rat, pretreated with 6-hydroxydopamine; assay type: functional
Rattus norvegicus [23] = organism: Rattus norvegicus; assay: Percent change in [3H]metaraminol concentration in blood of sympathectomized rat, pretreated with 6-hydroxydopamine
Rattus norvegicus [24] = organism: Rattus norvegicus; assay: Percent change in [3H]metaraminol concentration in right ventricle of sympathectomized rat, pretreated with 6-hydroxydopamine
Canis familiaris [25] = assay: as §3; assay type: functional, Canis lupus familiaris; procedure, shortened: as §1; remark: listed apart in the source
Rattus norvegicus [26] = organism: Rattus norvegicus; assay: Percentage change in thallium-201 in right ventricle of sympathectomized rat, pretreated with 6-hydroxydopamine; assay type: functional, Heart right ventricle; procedure, shortened: as §4
Rattus norvegicus [27] = organism: Rattus norvegicus; assay: Percentage change in thallium-201 in spleen of sympathectomized rat, pretreated with 6-hydroxydopamine; assay type: functional; procedure, shortened: as §4
Rattus norvegicus [28] = organism: Rattus norvegicus; assay: Percentage change in thallium-201 in blood of sympathectomized rat, pretreated with 6-hydroxydopamine; assay type: functional; procedure, shortened: as §4
Rattus norvegicus [29] = organism: Rattus norvegicus; assay: Percentage change in thallium-201 in left ventricle of sympathectomized rat, pretreated with 6-hydroxydopamine; assay type: functional, Heart left ventricle; procedure, shortened: as §4

Compound	[3H] concentration (Canis familiaris [1]) [% kg dose g-1]	[3H] concentration (Canis familiaris [2]) [% kg dose g-1]	[3H] concentration (Canis familiaris [3]) [% kg dose g-1]	[3H] concentration (Canis familiaris [4]) [% kg dose g-1]	[3H] concentration (Canis familiaris [5])	[3H] concentration (Canis familiaris [6]) [% kg dose g-1]	[3H] concentration (Canis familiaris [7]) [% kg dose g-1]	[3H] concentration (Canis familiaris [8]) [% kg dose g-1]	[3H] concentration (Canis familiaris [9]) [% kg dose g-1]	[3H] concentration (Canis familiaris [10]) [% kg dose g-1]	[3H] concentration (Canis familiaris [11]) [% kg dose g-1]	[3H] concentration (Canis familiaris [12])	Change (Rattus norvegicus [19]) [%]	Change (Rattus norvegicus [21]) [%]	also measured
C[C@H](N)[C@H](O)c1cccc(O)c1 (stereo in doubt; form 1) [METARAMINOL]	0.03	0.008	0.55	0.59	18	0.42	0.13	0.2	0.03	0.81	0.5	74			
C[C@H](N)[C@H](O)c1cccc(O)c1 (stereo in doubt; form 2)															Concentration (Rattus norvegicus [13]): 0.46 % dose g-1; Concentration (Rattus norvegicus [14]): 0.158 % dose g-1; Concentration (Rattus norvegicus [15]): 0.75 % dose g-1; Concentration (Rattus norvegicus [16]): 1.05 % dose g-1; Concentration (Rattus norvegicus [17]): 0.86 % dose g-1; Concentration (Rattus norvegicus [18]): 1.32 % dose g-1
C[C@H](N)[C@H](O)c1cccc(O)c1 (stereo in doubt; form 2) [METARAMINOL]		0.009	0.72	0.51	24		0.17	0.13	0.05	0.88	0.73	57	-86	-83	Change (Rattus norvegicus [20]): -86%; Change (Rattus norvegicus [22]): -76%; Change (Rattus norvegicus [23]): 155%; Change (Rattus norvegicus [24]): -80%
[3H][C@](O)(CN)c1ccc(O)c(O)c1 [[3H]NOREPINEPHRINE]	0.04	0.017	0.74	0.16		0.27	0.09	0.18	0.03	0.81	0.52	9	-92	-94	[3H] concentration (Canis familiaris [25]): 19; Change (Rattus norvegicus [26]): -92%; Change (Rattus norvegicus [27]): -71%; Change (Rattus norvegicus [28]): -20%; Change (Rattus norvegicus [29]): -85%
